Tests used:
[1] = molecular target: Acetyl-CoA carboxylase 1 (Mus musculus) (UniProt Q5SWU9); experiment: In Vitro evaluation for the CF1 liver enzyme activity on Acetyl-CoA carboxylase at concentration 100 uM
Summary of the method: (§1)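 Liver was taken from CF1 male mice and made into 10% homogenates, which were incubated with test compound at 50, 100 or 200 µM. Each enzyme was assayed by its literature method, and protein was measured by Lowry. N = 6. Activity is expressed as % of untreated control ± SD.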

Mus musculus [2] = species: Mus musculus; experiment: In Vitro evaluation for the CF1 liver enzyme activity on Hepatic lipoprotein lipase at concentration 50 uM; format: functional
Summary of the method: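 Mouse liver enzymes assayed in vitro on 10% homogenates of CF1 male mouse liver, with test drug added at 50–200 μM. Each enzyme follows a published procedure. Protein is measured by Lowry. Activity is given as % of untreated control (X ± SD, N = 6).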

Rattus norvegicus [3] = experiment: Compound was evaluated for the hypolipidemic activity at 20 mg/kg per day orally for 14 days on neutral lipids content in rat LDL; format: functional; conditions: route oral
Summary of the method: (§2)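 Male Sprague–Dawley rats (~300 g) were dosed orally each day. Blood was drawn from the abdominal vein. Lipoprotein fractions (chylomicron, VLDL, LDL, HDL) were separated by the Hatch–Lees and Havel methods. Each fraction was assayed for cholesterol, triglyceride (enzymatic kit), neutral lipids, phospholipids and Lowry protein. Values are % of 1% CMC vehicle control, N = 6.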

Mus musculus [4] = experiment: Hypolipidemic activity in CF1 male mice at a dose of 20 mg/kg per day, serum cholesterol measured on the 9th day; format: functional
Summary of the method: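 CF1 male mice (~30 g) were given 20 mg/kg per day ip at 11:00 a.m.; N = 6 per group. Tail-vein serum was collected in nonheparinized microcapillaries. Cholesterol was measured on days 9 and 16 by modified Liebermann–Burchard on duplicate 25 µL samples. Triglyceride was measured on day 16 in a separate group, duplicate 50 µL. Values are % control ± SD; Student's t test.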

[5] = molecular target: T1, ATP-citrate synthase (Mus musculus) (UniProt Q91V92); experiment: In Vivo effect for the hypolipidemic activity on ATP-Citrate Lyase in CF1 mice after 16 days administered orally at a dose of 60 mg/kg; format: organism-based; parameters: dose 60 mg/kg
T1 sequence (whole entry): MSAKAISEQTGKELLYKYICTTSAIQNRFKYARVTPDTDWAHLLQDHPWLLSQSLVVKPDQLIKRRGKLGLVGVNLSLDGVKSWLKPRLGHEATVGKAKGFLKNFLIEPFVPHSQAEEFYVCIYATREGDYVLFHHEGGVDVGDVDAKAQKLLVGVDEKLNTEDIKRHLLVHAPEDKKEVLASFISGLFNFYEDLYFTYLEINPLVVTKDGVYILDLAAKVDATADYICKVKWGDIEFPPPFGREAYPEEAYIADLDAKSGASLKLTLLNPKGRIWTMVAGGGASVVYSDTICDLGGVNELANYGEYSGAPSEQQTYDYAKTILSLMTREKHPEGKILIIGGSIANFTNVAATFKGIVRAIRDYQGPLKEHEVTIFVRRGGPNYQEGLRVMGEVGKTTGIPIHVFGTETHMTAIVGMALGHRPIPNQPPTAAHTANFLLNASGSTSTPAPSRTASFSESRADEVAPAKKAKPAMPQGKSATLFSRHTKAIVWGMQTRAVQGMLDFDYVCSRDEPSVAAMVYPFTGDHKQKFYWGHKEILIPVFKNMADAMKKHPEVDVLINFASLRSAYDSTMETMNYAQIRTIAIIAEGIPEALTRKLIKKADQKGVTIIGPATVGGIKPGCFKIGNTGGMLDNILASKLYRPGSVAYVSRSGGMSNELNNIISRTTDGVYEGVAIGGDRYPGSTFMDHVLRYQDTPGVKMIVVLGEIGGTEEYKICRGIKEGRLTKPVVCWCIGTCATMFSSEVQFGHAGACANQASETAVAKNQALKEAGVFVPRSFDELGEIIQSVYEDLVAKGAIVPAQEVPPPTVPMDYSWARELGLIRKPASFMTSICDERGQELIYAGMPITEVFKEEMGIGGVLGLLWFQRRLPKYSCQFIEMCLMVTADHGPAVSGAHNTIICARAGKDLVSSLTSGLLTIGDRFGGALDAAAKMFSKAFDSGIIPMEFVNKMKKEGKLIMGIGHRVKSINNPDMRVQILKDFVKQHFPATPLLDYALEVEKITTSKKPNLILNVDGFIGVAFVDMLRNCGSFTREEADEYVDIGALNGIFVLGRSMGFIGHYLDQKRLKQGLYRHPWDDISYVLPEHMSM
Summary of the method: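 CF1 male mice are dosed orally at 10–60 mg/kg per day for 16 days, with 1% CMC as the control vehicle. Liver is homogenized at 10% in 0.25 M sucrose + 0.001 M EDTA, pH 7.2. Enzymes are assayed by literature methods, with Lowry protein. Activity is given as % of control (X ± SD, N = 6), with p from Student's t test.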

Rattus norvegicus [6] = experiment: Compound was evaluated for the hypolipidemic activity at 20 mg/kg per day orally for 14 days against neutral lipids in rat lipoprotein chylomicron; format: functional; conditions: route oral; summary of the method: as §2
[7] = molecular target: T2, 3-hydroxy-3-methylglutaryl-coenzyme A reductase (Mus musculus) (UniProt Q01237); experiment: In Vitro evaluation for the CF1 liver enzyme activity on HMG-CoA reductase at concentration 100 uM; summary of the method: as §1
T2 sequence (whole entry): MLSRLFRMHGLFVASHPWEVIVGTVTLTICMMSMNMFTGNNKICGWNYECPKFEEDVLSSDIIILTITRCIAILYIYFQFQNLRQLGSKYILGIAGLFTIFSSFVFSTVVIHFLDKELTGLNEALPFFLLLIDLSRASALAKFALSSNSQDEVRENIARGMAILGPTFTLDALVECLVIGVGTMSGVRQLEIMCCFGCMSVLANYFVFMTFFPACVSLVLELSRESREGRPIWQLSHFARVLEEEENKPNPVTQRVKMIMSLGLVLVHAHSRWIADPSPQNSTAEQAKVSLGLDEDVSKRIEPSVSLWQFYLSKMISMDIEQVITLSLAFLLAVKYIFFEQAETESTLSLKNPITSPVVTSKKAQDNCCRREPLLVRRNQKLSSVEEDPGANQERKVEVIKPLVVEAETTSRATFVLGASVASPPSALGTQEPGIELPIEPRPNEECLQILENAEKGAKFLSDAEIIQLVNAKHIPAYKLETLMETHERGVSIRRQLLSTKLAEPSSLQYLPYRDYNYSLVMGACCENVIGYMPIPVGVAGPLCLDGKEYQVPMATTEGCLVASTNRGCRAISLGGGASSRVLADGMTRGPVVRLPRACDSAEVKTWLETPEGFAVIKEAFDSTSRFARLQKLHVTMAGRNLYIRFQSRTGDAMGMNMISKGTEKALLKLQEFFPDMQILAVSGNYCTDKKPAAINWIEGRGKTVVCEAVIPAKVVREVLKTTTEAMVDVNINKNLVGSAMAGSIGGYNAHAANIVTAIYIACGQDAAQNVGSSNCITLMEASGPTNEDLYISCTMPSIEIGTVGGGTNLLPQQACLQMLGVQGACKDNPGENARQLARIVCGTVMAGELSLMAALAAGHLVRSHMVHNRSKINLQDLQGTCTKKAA

Rattus norvegicus [8] = experiment: Compound was evaluated for the hypolipidemic activity at 20 mg/kg per day orally for 14 days on protein content in rat HDL; format: functional; conditions: route oral; summary of the method: as §2

COc1ccc(C2C(=O)c3ccccc3C2=O)cc1 [ANISINDIONE]
Control [1]: 93% | Control (Mus musculus [2]): 86% | Control (Rattus norvegicus [3]): 69% | Serum cholesterol, % of control (Mus musculus [4]): 58% | Control [5]: 93% | Control (Rattus norvegicus [6]): 99% | Control [7]: 109% | Control (Rattus norvegicus [8]): 107%
